Active and inactive are the calls of the source. The calls are words filed in the database; no cut-off is given here.
How the values were obtained:
[1] = biological target: T1, Coagulation factor XII (Homo sapiens) (UniProt P00748); assay: […] inhibition of human coagulation factor XIIA using Boc-Gln-Gly-Arg-AMC as fluorogenic substrate measured every 87 sec for 180 mins by time-dependent fluorescence assay
T1 sequence (whole entry): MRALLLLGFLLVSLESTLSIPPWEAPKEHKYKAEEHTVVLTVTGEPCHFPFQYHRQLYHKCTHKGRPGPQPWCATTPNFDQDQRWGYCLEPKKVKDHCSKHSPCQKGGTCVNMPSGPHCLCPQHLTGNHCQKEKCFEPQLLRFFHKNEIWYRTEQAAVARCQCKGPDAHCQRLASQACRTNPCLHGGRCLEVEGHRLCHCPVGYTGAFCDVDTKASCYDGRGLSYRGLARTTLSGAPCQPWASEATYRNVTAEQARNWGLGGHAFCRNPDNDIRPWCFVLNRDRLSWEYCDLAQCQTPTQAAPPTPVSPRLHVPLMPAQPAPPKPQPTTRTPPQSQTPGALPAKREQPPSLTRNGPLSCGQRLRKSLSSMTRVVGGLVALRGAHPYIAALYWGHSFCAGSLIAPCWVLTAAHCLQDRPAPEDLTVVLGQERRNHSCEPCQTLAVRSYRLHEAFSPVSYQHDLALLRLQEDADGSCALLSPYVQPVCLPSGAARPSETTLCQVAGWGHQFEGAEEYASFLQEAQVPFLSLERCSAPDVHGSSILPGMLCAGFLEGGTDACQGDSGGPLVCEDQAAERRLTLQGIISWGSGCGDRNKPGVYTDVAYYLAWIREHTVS
Procedure, shortened: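 Fluorescence (ex 355/em 460 nm) was read at once, every 87 s, for up to 180 min. IC50 was computed at each time point and plotted against time.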

[2] = biological target: T2, Prothrombin (Homo sapiens, UniProt P00734); assay: Inhibition of human coagulation factor alpha-thrombin at 33 uM using Boc-Val-Pro-Arg-AMC as fluorogenic substrate measured at 1 min interval for 1 hr by fluorometric assay relative to control
[3] = biological target: T1, Coagulation factor XII (Homo sapiens); assay: Inhibition of human coagulation factor XIIA in presence of Boc-Gln-Gly-Arg-AMC as fluorogenic substrate at 1 uM measured at 1 min interval for 1 hr by fluorometric assay relative to control
Procedure, shortened: (§1)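 Screening of crude microscale amide-coupling products. Conversion was measured by 1H NMR and product content normalised to 76 µmol/L in DMSO, then tested at 1 µM and 100 nM in the fluorogenic FXIIa or thrombin assay. A 0-conversion reaction served as blank. Percent inhibition is from triplicates.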

[4] = test system: Blood; assay: Anticoagulant activity in human blood assessed as increase in activated partial thromboplastin time at 300 uM incubated for 1 min by aPTT reagent based assay relative to control; assay type: functional
Procedure, shortened: (§2)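 Compounds were tested at 300 µM, and the increase was expressed relative to DMSO. The doubling concentration (EC2×) is the concentration prolonging aPTT twofold. At least triplicate, mean ± SD.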

[5] = test system: Blood; assay: Effect on blood coagulation in human blood assessed as increase in prothrombin time at 300 uM incubated for 3 mins followed by CaCl2 addition by PT reagent based assay relative to control; assay type: ADME, tissue-based; conditions: 0.05 h
Procedure, shortened: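 Clotting was started with PT reagent already containing CaCl2, prewarmed to 37 °C, and clotting time was recorded. Increase is given relative to DMSO; at least triplicate, mean ± SD.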

[6] = Inhibition of porcine trypsin using Z-Gly-Gly-Arg-AMC as fluorogenic substrate measured at 1 min interval for 1 hr by fluorometric assay; design: species or system Sus scrofa
[7] = biological target: T3, Coagulation factor XII (Homo sapiens, UniProt P00748); assay: Inhibition of human coagulation factor XIIA using Boc-Gln-Gly-Arg-AMC as fluorogenic substrate measured at 1 min interval for 1 hr by fluorometric assay
T3 sequence (P00748 whole entry): T1 sequence (whole entry)

[8] = organism: Homo sapiens; assay: Selectivity index, ratio of IC50 for inhibition of human coagulation factor alpha-thrombin using Boc-Val-Pro-Arg-AMC as fluorogenic substrate to IC50 for inhibition of human coagulation factor XIIA using Boc-Gln-Gly-Arg-AMC as fluorogenic substrate incubated for 1 hr by fluorometric assay
[9] = biological target: Coagulation factor XI (Homo sapiens, UniProt P03951); assay: Inhibition of human coagulation factor XIA using Mes-dArg-Pro-Arg-AMC as fluorogenic substrate measured at 1 min interval for 1 hr by fluorometric assay
[10] = biological target: Plasminogen (Homo sapiens, UniProt P00747); assay: Inhibition of human plasmin using Mes-dArg-Phe-Arg-AMC as fluorogenic substrate measured at 1 min interval for 1 hr by fluorometric assay
[11] = biological target: Plasma kallikrein (Homo sapiens, UniProt P03952); assay: Inhibition of human kallikrein using Mes-dArg-Pro-Arg-AMC as fluorogenic substrate measured at 1 min interval for 1 hr by fluorometric assay
[12] = biological target: T2, Prothrombin; assay: Inhibition of human coagulation factor thrombin using Boc-Val-Pro-Arg-AMC as fluorogenic substrate at 100 nM measured at 1 min interval for 1 hr by fluorometric assay relative to control; procedure, shortened: as §1
[13] = biological target: T1, Coagulation factor XII (Homo sapiens); assay: Inhibition of human coagulation factor XIIA using Boc-Gln-Gly-Arg-AMC as fluorogenic substrate at 100 nM measured at 1 min interval for 1 hr by fluorometric assay relative to control; procedure, shortened: as §1
[14] = biological target: T4, Coagulation factor X (Homo sapiens, UniProt P00742); assay: Inhibition of human coagulation factor Xa using Boc-Ile-Glu-Gly-Arg-AMC as fluorogenic substrate measured at 1 min interval for 1 hr by fluorometric assay
[15] = biological target: T2, Prothrombin; assay: Inhibition of human coagulation factor alpha-thrombin using Boc-Val-Pro-Arg-AMC as fluorogenic substrate measured at 1 min interval for 1 hr by fluorometric assay
[16] = biological target: T5, Urokinase-type plasminogen activator (Homo sapiens, UniProt P00749); assay: Inhibition of human uPA using Tos-Gly-Pro-Arg-AMC as fluorogenic substrate at 5 uM measured at 1 min interval for 1 hr by fluorometric assay relative to control
[17] = biological target: T1, Coagulation factor XII (Homo sapiens); assay: Binding affinity to human plasma coagulation factor XIIA assessed as compound-adduct formation by measuring change in molecular mass at molar ratio of 1:20 measured after 4 mins by SEC/ESI-TOF mass spectra analysis; assay type: cell-free
Procedure, shortened: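 β-FXIIa incubated with inhibitor at a 1:20 molar ratio, then size-exclusion chromatography coupled to ESI-MS to measure the mass of enzyme–inhibitor complexes. Further runs checked complex stability to probe reversibility.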

[18] = test system: Plasma; assay: Antiplatelet activity in […] assessed as inhibition of MDA-MB-231-induced platelet aggregation at 0.1 to 10 uM by light transmission aggregometry; assay type: functional; conditions: Homo sapiens, dose 0.1-10 µM
[19] = biological target: T2, Prothrombin; assay: Inhibition of human coagulation factor alpha-thrombin using Boc-Val-Pro-Arg-AMC as fluorogenic substrate at 2 uM measured at 1 min interval for 1 hr by fluorometric assay relative to control
[20] = test system: HepG2; assay: Cytotoxicity against human HepG2 cells assessed as reduction in cell viability at 100 uM incubated for 48 hrs by alamar blue assay relative to control; assay type: cell-based; conditions: hepg2, 48 h
[21] = test system: CCF-STTG1; assay: Cytotoxicity against human CCF-STTG1 cells assessed as reduction in cell viability at 100 uM incubated for 48 hrs by alamar blue assay relative to control; assay type: cell-based; conditions: ccf-sttg1, 48 h
[22] = test system: Plasma; assay: (§3) Anticoagulant activity in human platelet-rich plasma assessed as reduction in TF-induced thrombin generation by measuring endogenous thrombin potential at 1 uM preincubated for 15 mins followed by TF addition by Z-Gly-Gly-Arg-AMC substrate based calibrated automated thrombography (reference value: 1203 +/- 44 AU.min/L); assay type: functional; conditions: 0.25 h
Procedure, shortened: (§4)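 Tissue-factor-triggered homogeneous thrombin generation followed by fluorogenic substrate cleavage. Read-outs: clotting time (T1/2), peak amplitude (Amax, AU/L), time to peak (Tmax) and ETP (AU·min/L). DMSO and buffer served as controls. n = 3, mean ± SD.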

[23] = test system: Plasma; assay: as §3, with “Tmax of clotting time” for “endogenous thrombin potential”, “8.1” for “1203”, “0.6 min)” for “44 AU.min/L)”; assay type: functional, cell-free; procedure, shortened: as §4
[24] = test system: Plasma; assay: Anticoagulant activity in human platelet-rich plasma assessed as reduction in TF-induced thrombin generation by measuring half life of clotting time at 1 uM preincubated for 15 mins followed by TF addition by Z-Gly-Gly-Arg-AMC substrate based calibrated automated thrombography (Rvb= 3 +/- 0.5 min); assay type: functional, cell-free; procedure, shortened: as §4
[25] = test system: Plasma; assay: as §3, with “amplitude of” for “endogenous”, “peak” for “potential”, “63” for “1203”, “3.7 AU/L)” for “44 AU.min/L)”; assay type: functional; conditions: 0.25 h; procedure, shortened: as §4
[26] = biological target: T4, Coagulation factor X; assay: Inhibition of human coagulation factor Xa using Boc-Ile-Glu-Gly-Arg-AMC as fluorogenic substrate at 1 uM measured at 1 min interval for 1 hr by fluorometric assay relative to control
[27] = biological target: T5, Urokinase-type plasminogen activator; assay: Inhibition of human uPA using Tos-Gly-Pro-Arg-AMC as fluorogenic substrate measured at 1 min interval for 1 hr by fluorometric assay
[28] = biological target: T6, Monoglyceride lipase (Homo sapiens, UniProt Q99685); assay: Inhibition of human recombinant MAGL using 1,3-dihydroxypropan-2-yl 4-pyren-1-ylbutanoate as substrate measured after 45 mins by reverse-phase HPLC-based fluorescence assay
T6 sequence (Q99685 whole entry): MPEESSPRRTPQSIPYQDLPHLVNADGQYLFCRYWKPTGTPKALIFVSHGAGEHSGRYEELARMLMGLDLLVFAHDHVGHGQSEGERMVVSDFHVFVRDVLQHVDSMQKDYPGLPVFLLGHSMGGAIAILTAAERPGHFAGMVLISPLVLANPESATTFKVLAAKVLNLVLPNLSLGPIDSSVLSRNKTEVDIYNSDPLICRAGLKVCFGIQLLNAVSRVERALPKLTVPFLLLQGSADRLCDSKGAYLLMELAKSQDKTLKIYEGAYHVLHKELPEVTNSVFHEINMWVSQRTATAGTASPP

[29] = biological target: T7, Fatty-acid amide hydrolase 1 (Rattus norvegicus, UniProt P97612); assay: Inhibition of FAAH in rat brain membrane using N-(2-hydroxyethyl)-4-pyren-1-ylbutanamide as substrate measured after 60 mins by reverse-phase HPLC-based fluorescence assay; assay type: cell membranes
T7 sequence (P97612 whole entry): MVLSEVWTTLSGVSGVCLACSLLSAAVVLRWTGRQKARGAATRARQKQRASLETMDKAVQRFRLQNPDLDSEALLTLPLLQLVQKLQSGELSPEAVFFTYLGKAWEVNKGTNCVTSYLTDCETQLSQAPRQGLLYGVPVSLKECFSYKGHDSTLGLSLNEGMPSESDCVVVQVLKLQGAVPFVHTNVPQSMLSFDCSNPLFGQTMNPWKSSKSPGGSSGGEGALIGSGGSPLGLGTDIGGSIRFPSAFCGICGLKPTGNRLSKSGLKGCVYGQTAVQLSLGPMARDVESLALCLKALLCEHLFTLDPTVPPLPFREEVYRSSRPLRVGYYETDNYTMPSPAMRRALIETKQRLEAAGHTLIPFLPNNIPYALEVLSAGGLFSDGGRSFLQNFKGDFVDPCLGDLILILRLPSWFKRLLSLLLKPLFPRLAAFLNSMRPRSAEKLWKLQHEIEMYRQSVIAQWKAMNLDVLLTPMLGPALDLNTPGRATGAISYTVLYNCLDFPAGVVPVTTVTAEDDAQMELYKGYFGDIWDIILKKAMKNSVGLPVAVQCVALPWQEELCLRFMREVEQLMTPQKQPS

[30] = test system: Blood; assay: Anticoagulant activity in human blood assessed as activated partial thromboplastin time at 300 uM incubated for 1 min by aPTT reagent based assay (reference value: 44 sec); assay type: functional; procedure, shortened: as §2

T4 sequence (P00742 41-179 limits assumed): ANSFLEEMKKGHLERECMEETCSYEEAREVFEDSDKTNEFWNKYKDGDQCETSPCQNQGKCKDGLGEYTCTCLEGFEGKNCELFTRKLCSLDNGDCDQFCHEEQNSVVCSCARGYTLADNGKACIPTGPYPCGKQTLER
T4 sequence (P00742 235-488 limits assumed): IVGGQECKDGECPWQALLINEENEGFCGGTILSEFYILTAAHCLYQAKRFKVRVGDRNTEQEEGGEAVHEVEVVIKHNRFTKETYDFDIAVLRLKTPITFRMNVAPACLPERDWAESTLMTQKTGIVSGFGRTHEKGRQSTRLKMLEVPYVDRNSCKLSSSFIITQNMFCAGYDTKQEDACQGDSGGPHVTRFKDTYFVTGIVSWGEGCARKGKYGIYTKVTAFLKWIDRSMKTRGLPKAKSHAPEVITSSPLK
Sequence of Plasma kallikrein (P03952 20-390 limits assumed): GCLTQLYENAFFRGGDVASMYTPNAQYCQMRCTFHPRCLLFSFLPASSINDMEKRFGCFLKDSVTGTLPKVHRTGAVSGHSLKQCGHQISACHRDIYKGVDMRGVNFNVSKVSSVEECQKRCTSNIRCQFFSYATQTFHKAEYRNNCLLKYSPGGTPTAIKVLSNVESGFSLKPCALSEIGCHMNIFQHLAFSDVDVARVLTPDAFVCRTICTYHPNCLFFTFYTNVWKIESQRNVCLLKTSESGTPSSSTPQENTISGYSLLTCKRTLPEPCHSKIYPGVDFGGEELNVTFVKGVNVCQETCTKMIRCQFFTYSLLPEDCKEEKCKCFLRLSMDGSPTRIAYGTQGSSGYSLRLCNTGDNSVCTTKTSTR
Sequence of Plasma kallikrein (P03952 391-638 limits assumed): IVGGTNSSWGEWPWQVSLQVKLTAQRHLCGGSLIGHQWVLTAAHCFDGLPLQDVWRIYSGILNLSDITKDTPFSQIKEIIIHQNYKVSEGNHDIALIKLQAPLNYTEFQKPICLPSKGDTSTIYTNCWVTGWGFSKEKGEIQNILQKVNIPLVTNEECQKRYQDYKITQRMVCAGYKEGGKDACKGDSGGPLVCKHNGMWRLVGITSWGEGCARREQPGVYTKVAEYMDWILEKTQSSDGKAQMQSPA
Sequence of Plasminogen (P00747 97-580 limits assumed): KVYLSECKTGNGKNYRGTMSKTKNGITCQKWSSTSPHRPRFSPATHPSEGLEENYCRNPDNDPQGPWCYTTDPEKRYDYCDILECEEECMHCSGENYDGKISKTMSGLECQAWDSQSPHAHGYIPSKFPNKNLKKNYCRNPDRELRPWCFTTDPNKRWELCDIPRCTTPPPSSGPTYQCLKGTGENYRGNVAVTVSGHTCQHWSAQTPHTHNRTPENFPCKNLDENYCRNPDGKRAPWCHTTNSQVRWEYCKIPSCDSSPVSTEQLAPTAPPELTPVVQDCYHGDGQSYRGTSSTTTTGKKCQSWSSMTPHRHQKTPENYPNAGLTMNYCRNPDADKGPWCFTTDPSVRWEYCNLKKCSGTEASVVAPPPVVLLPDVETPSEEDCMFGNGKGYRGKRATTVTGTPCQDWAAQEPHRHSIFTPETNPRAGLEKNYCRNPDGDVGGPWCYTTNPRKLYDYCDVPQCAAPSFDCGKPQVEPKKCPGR
Sequence of Plasminogen (P00747 581-810 limits assumed): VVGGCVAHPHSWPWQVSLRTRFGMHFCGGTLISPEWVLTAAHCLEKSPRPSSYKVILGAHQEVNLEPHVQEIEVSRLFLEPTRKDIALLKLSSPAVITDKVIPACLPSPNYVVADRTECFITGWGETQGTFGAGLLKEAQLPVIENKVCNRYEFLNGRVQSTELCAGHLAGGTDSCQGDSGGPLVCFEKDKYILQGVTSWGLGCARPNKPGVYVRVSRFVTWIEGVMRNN
Sequence of Coagulation factor XI (P03951 19-387 limits assumed): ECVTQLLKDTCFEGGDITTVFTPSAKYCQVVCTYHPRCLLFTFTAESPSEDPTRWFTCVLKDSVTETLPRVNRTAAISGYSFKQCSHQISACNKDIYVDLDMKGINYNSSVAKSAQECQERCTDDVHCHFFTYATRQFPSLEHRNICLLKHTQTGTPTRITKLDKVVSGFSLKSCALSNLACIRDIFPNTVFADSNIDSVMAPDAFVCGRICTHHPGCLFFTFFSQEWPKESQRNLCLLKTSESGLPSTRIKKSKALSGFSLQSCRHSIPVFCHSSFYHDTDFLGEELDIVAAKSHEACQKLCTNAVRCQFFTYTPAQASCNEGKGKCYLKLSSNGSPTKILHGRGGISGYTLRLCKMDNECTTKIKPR
Sequence of Coagulation factor XI (P03951 388-625 limits assumed): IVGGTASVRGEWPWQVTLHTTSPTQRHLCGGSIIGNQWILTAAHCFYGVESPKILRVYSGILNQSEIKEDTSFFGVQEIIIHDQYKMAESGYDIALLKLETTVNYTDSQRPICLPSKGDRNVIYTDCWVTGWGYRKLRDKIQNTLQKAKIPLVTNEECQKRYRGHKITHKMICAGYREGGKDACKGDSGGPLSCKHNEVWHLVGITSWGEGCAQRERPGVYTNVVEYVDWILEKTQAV

inhibition [1] | inhibition [3] | Activity [5] | IC50 [6] | IC50 [7] | Ratio IC50 [8] | IC50 [9] | IC50 [10] | IC50 [11] | IC50 [14] | IC50 [15] | Structure (SMILES) | Activity [4] | further results
– | 89% | 2% | > 5 µM | 0.109 µM | > 18 | – | – | – | > 5 µM | – | Nc1nc(-c2ccccn2)nn1C(=O)c1ccc(NC(=O)c2ccccc2)cc1 | 35% | Activity [17]: 223 Da; inhibition [18]: inactive; inhibition [19]: 38%; Activity [20]: 13%; Activity [21]: 35%
inactive | -1% | – | – | – | – | – | – | – | – | – | Cn1c(CNc2ccc(C(=N)N)cc2)nc2cc(C(=O)N(CCC(=O)O)c3ccccn3)ccc21 [DABIGATRAN] | 252% | Activity [22]: 678 AU.min/L; Tmax [23]: 25.5 min; T1/2 [24]: 15.2 min; Activity [25]: 72.4 AU/L; inhibition [26]: 34%; Ki [6]: 0.05 µM

More lines, now with the values behind:

Structure (SMILES) | inhibition [1] | inhibition [3] | Activity [5] | IC50 [6] | IC50 [7] | Ratio IC50 [8] | IC50 [9] | IC50 [10] | IC50 [11] | IC50 [14] | IC50 [15] | Activity [4] | further results
O=C(NC[C@H]1CN(c2ccc(N3CCOCC3=O)cc2)C(=O)O1)c1ccc(Cl)s1 [RIVAROXABAN] | inactive | -3% | 1302% | > 5 µM | > 33 µM | – | – | – | – | – | – | 335% | inhibition [2]: 55%
Nc1nc(-c2ccccn2)nn1C(=O)Cc1ccccc1I | – | 89% | 6% | – | 0.062 µM | 29 | > 5 µM | > 5 µM | > 5 µM | > 5 µM | 1.82 µM | 92% | inhibition [12]: 2%; inhibition [13]: 47%; inhibition [16]: 41%
Nc1nc(-c2ccccn2)nn1C(=O)c1ccccc1 | – | 81% | 12% | > 5 µM | 0.132 µM | – | > 5 µM | > 5 µM | > 5 µM | > 5 µM | 0.235 µM | 143% | IC50 [27]: 7.93 µM; IC50 [28]: > 5 µM; IC50 [29]: > 5 µM; APTT [30]: 108 s
